Screening data as filed in PubChem BioAssay.
NR2E3 ag-1: activates human NR2E3 receptor; CHO-S Gal4-NCOR/VP16-NR2E3 two-hybrid, luciferase; inhibition of corepressor binding, % at 3.98 µM; 360,000 compounds, 0.35% hits;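 active means inhibition above the mean of all tested compounds plus 3 SD, cut at about 70% in these data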;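 further: 0% = DMSO with NR2E3 transfected cells and 100% = cells lacking NR2E3 construct; higher means lower luciferase signal from less NR2E3 corepressor binding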
Target sequence (Q9Y5X4 whole entry, looked up, the tested form may be a part): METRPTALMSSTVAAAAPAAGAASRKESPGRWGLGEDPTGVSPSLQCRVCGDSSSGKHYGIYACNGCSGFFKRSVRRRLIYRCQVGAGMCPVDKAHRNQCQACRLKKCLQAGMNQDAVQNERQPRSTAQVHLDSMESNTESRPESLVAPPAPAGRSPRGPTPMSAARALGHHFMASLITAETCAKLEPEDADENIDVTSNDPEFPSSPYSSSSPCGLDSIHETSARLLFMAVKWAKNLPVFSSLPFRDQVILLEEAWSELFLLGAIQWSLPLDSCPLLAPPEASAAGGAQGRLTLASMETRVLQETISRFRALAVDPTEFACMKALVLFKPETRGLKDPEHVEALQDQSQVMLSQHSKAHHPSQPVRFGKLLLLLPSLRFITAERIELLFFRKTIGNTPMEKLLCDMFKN
Rev-erbA mod: Rev-erb alpha (human) modulation; P20393; activity, % at 10 µM; Rev-erbα–FITC-DNA binding, fluorescence polarization, 90 min; 370,000 compounds, 0.79% hits; AID 1259318;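 active means activity above about 14%, limit read from the data; passing the limit was not always enough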;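 further: 0% = DMSO wells with 35 nM protein and 100% = DMSO wells with 750 nM protein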
PG9 binder: PG9 antibody binding by small molecule; TR-FRET gp120-PG9 antibody binding; inhibition, % at 6.7 µM; 360,000 compounds, 0.43% hits; AID 624416; in the data active means inhibition above about 8.5%
NR2E3 ag-2: NR2E3 (human) agonism; AID 2300; inhibition of corepressor binding, % at 4.78 µM; 320,000 compounds, 0.12% hits; GST-NR2E3/biotin-RetCOR TR-FRET, 1536-well; Q9Y5X4;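 active means percent inhibition above the cutoff of mean plus 3 SD of all tested compounds, set per screening campaign, cut at about 20% in these data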;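 further: 0% = DMSO wells and 100% = biotin wells as full block of FRET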
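Test system: GST-NR2E3 and biotin-RetCOR proteins | Quantity: 1.35 nM GST-tagged NR2E3 final | Medium: Tris pH 7.5 | Also added: 7 nM biotin-RetCOR | Dosing: Compound at 4.8 µM, single dose | Timing: 5 h at 4 °C | Detection: Time-resolved FRET | Read-out basis: Percent inhibition | Benchmarks: Biotin wells as high control, 0.6% DMSO wells as low control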
PG9 bind confirm: confirmation of small molecules binding HIV-1 gp120 antibody PG9. AID 651571. shares compounds with PG9 binder. inhibition, % at 6.7 µM. TR-FRET PG9 antibody binding, biochemical. 1,500 compounds, 90% hits; in the data active means inhibition above about 9%
PGV04 counter: counter-screen for PG9 binders: binding control antibody PGV04 | shares compounds with PG9 binder | TR-FRET PGV04 antibody-gp120 binding, biochemical | inhibition, % at 6.7 µM | 1,500 compounds, 95% hits; in the data active means inhibition above about 9.5%
PG9 bind DR: small molecules binding HIV-1 gp120 antibody PG9. shares compounds with PG9 binder. TR-FRET PG9 antibody-gp120 binding inhibition. IC50, µM. 95 tested, under 10 active. AID 651848; in the data active means IC50 below about 10 µM
PGV04 binding DR: counter-screen for PG9 binders: binding to control antibody PGV04 | shares compounds with PG9 binder | TR-FRET binding to control antibody PGV04 | IC50, µM | AID 651937 | 95 compounds, 20% hits
PG126 DR counter: binds control antibody PG126 in PG9 counter-screen; IC50, µM; 95 compounds, 20% hits; TR-FRET binding to antibody PG126, counterscreen; shares compounds with PG9 binder
Numbers without * were called inactive; i = inactive; · = no result given. The list is not random: actives were taken first. Their share in the collection is about 1.4%. Unless noted, no stated cut-off is given here; in the data, active means IC50 below about 9 µM; inactive means the rest.

SMILES	NR2E3 ag-1	Rev-erbA mod	PG9 binder	NR2E3 ag-2	PG9 bind confirm	PGV04 counter	others
CCCOC(C(=O)OC1CCN(C)CC1)(c1ccccc1)c1ccccc1	·	4	·	·	·	·
Nc1c(Cl)cc(-c2csc(N3CCCC3c3nc4cc(Cl)c(Cl)cc4n3CCCO)n2)cc1Cl (stereo unspecified)	-4	-7	0	4	·	·
CCOC(=O)Cn1c(=NC(=O)CSC(C)=O)sc2cc(F)ccc21	-20	2	40*	8	69*	80*
Cc1ccc(/C=C/c2nc3ccccc3c(=O)[nH]2)cc1	-149	2	31*	6	40*	47*
COc1ccc(C(=O)Nc2nc3ccccc3s2)cc1	-144	1	-1	4	·	·
O=C(Nc1nc(=O)c2ccccc2s1)c1ccccc1	-31	23	29*	5	51*	69*
COCCNC(=O)c1c[nH]c2ccc(S(=O)(=O)Nc3ccc(F)cc3F)cc2c1=O	-4	-7	9.3*	2	22*	22*	PG9 bind DR=>67;PGV04 binding DR=>67;PG126 DR counter=>67
COc1cc(OC)cc(C(=O)Nc2ccc(S(=O)(=O)Nc3cnc4ccccc4n3)cc2)c1	-23	-5	-1	0	·	·
CCOC(=O)[C@@H]1c2[nH]c3ccccc3c2C[C@@]2(C(=O)OC)C=CCN12	·	-1	·	·	·	·
CCCC(=O)Nc1nnc(-c2cccc(OCC)c2)s1	-13	8	16*	8	22*	39*
Cc1ccc2c(n1)sc1c(N)ncnc12	-10	-2	24*	-1	22*	32*
CC(=O)c1ccc(N2CCN(S(=O)(=O)c3ccc4c(c3)NC(=O)CC(=O)N4)CC2)cc1	-44	7	13*	1	17*	30*
O=C(NC1CCSc2ccccc21)c1ccc(C(F)(F)F)cc1 (stereo unspecified)	-3	3	11*	6	11*	18*
Cc1ccccc1NC(=O)CCS(=O)(=O)c1ccccc1	·	-5	·	·	·	·
COc1ccc(CN2C(=O)N3Cc4ccccc4C3CS2(=O)=O)cc1 (stereo unspecified)	·	5	·	·	·	·
CC(C)(C)OC(=O)N1CCC(N[C@@H](Cc2c[nH]c3ccccc23)C(=O)NCCc2c[nH]c3ccccc23)(C(=O)NC2CCCCC2)CC1	·	-1	·	·	·	·
O=C(c1cc(F)ccc1F)N1CCCC(c2nc(-c3cccs3)no2)C1 (stereo unspecified)	·	5	·	·	·	·
COc1ccc(C2CCC3(CCC(=O)N3CCOC(=O)NCc3ccc(Cl)cc3)CC2)cc1 (stereo unspecified)	·	4	·	·	·	·
CON(C)S(=O)(=O)c1ccc2c(c1)N(Cc1ccc(C)cc1)C(=O)C1CCCN21 (stereo unspecified)	-13	12	10*	7	19*	27*
Cc1ccc(C(=O)C2=C(O)C(=O)N(c3ncccn3)C2c2ccc(F)cc2)o1 (stereo unspecified)	18	6	16*	5	18*	27*
Cc1cccc(NC(=O)n2ccc3ccc(-c4ccc5cc[nH]c5c4)cc32)c1	·	-3	·	·	·	·
Cc1cc(C)c2c(N)c(C(=O)Nc3cccc(C)c3C)sc2n1	-78	4	8.9*	-2	46*	70*
CCOc1ncccc1C(=O)Nc1ccc(S(=O)(=O)N2CCCC2)cc1	11	15	9.6*	0	13*	18*
CCc1c(C)nc2ccc(Br)cc2c1SCCC#N	-28	5	11*	13	13*	20*
COc1ccc2ccc(OCC(=O)Nc3cc(C)on3)cc2c1	-13	10	21*	3	25*	34*
SMILES	NR2E3 ag-1	Rev-erbA mod	PG9 binder	NR2E3 ag-2	PG9 bind confirm	PGV04 counter	others
CCn1c2c(c(=N)c3c1CCC3)CCCC2	-18	-5	1	2	·	·
Cc1cccc(-n2c(SCC(N)=O)nc3c(c2=O)C2(CCCC2)Cc2ccccc2-3)c1	1	-3	19*	12	20*	25*
Cc1cc(NC(=O)CSc2nc(-c3cccs3)cc(C(F)(F)F)n2)no1	-25	10	24*	0	34*	43*
Cc1ccc(NC(=O)Cn2c(=O)c3cccn3c3ccccc32)cc1	-2	11	21*	11	19*	27*
CCOc1cccc(C2C(C(=O)c3ccc(C)o3)=C(O)C(=O)N2c2nccs2)c1 (stereo unspecified)	-6	-2	6	19	·	·
O=C1C=Cc2cccc3ccc(O)c1c23	-18	-6	16*	·	20*	26*
Cc1ccc(-n2c(SCC(=O)Nc3ccc(S(=O)(=O)Nc4cc(C)nc(C)n4)cc3)nnc2-c2ccncc2)cc1	·	-2	·	·	·	·
Cc1nc2ccccc2nc1CSc1nncs1	-7	-1	9.8*	3	6	7
CN(C)c1ccc(-c2nnc(-c3ccc(S(=O)(=O)C(F)F)cc3)o2)cc1	-6	5	11*	2	17*	20*
COc1ccc(NC(=O)c2c(NC(=O)CNCC(C)C)sc3c2CCC3)c(OC)c1	22	1	11*	3	9.9*	9.5*	PG9 bind DR=>67;PGV04 binding DR=i;PG126 DR counter=i
Cc1ccc(-n2nc3c(c2NC(=O)c2ccccc2Br)CS(=O)C3)cc1 (stereo unspecified)	-9	-2	8.8*	2	8	15*
CCOc1cccc(-c2nn3c(-c4ccco4)nnc3s2)c1	-23	0	12*	6	39*	29*	PG9 bind DR=>67;PGV04 binding DR=>67;PG126 DR counter=>67
CC1CCCN(CCCNS(=O)(=O)c2cc3c(cc2Br)CCN3C(=O)C2CC2)C1 (stereo unspecified)	·	-6	·	·	·	·
COc1cc(OC)cc(-c2c(Sc3ccccc3)c3cc(-c4cnc(OC)nc4)ccc3n2C)c1	-21	-1	1	·	·	·
CCOC(=O)CCc1c(C)c(C#N)c2nc3ccccc3n2c1-n1cnc2ccccc21	17	19	17*	-1	22*	27*
O=c1cc(-c2ccccc2Cl)oc2ccc([N+](=O)[O-])c(O)c12	-3	-7	0	3	·	·
Cc1ccc(NC(=O)CN(C)C(=O)c2sc3cc(Cl)ccc3c2Cl)cc1	-22	14	5	0	·	·
CCCCCCCCCC(=O)OCCN1CCN(CCCN2c3ccccc3Sc3ccc(C(F)(F)F)cc32)CC1	·	-1	·	·	·	·
CCCCC(=O)Nc1nn(CC)c2nc3c(C)cccc3cc12	2	10	9.7*	-3	11*	15*
CCOC(=O)c1ccccc1NC(=O)/C=C/c1cc(OC)c(OC)c(OC)c1	-33	1	22*	8	19*	24*
